Assay results published in ChEMBL document CHEMBL1123752, “Hexahydro-1H-1-pyrindines from acid rearrangement of 9-alkylidene-5-(m-methoxyphenyl)-2-methylmorphans. A new structural type of narcotic antagonists” (J Med Chem, 1987).
Calls of active or inactive are those of the source. The rule behind the calls is not given here.

What was measured:
Mu-type opioid receptor = Mu-type opioid receptor (Rattus norvegicus, UniProt P33535); assay: Compound administered subcutaneously was evaluated for inhibition constant measured as the displacement of [3H]DAGO from rat brain
Sequence of Mu-type opioid receptor (P33535 whole entry): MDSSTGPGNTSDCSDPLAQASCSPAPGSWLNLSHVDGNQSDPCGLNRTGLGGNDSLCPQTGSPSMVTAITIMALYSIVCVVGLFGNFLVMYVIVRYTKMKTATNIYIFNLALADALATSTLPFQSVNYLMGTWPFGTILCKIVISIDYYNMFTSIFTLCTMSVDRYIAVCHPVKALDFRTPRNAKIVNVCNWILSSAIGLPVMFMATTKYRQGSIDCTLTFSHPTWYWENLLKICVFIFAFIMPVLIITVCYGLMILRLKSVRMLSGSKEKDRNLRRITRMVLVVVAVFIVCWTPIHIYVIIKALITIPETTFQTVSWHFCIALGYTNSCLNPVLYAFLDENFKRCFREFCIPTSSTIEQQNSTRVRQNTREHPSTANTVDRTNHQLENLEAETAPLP
Summary of the method: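 Membranes from adult male Sprague-Dawley rat whole brain minus cerebellum, washed in 20 mM potassium phosphate pH 7.4, about 1 mg protein per tube. [³H]DAGO was added from a 2 nM solution. Nonspecific binding was defined with 10 μM naloxone (final). Incubation 45 min at 25 °C, then glass-fibre filtration and scintillation counting. Ki was derived by Cheng–Prusoff.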

Mus musculus [1] = assay: Antinociceptive activity was determined by p-phenylquinone-writhing test in mice after subcutaneous administration; type: functional; conditions: sc
Summary of the method: (§1)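 Mice were dosed subcutaneously. Antinociceptive […] is given in mg/kg with 95% confidence limits.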

Mus musculus [2] = assay: Compound administered subcutaneously was evaluated for Opioid antagonist activity versus morphine by tail flick antagonism test in mice.; type: functional
Summary of the method: (§2)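 Mouse tail-flick test run against morphine, with test agent given subcutaneously. Antagonist AD50 is given in mg/kg with 95% confidence limits.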

Mus musculus [3] = assay: Antinociceptive activity was determined by hot plate test in mice after subcutaneous administration;IA means inactive at 1,10 or 30.0 mg/kg; type: functional, organism-based; design: dose 30 mg/kg; summary of the method: as §1
Mus musculus [4] = assay: Antinociceptive activity was determined by tail flick test in mice after subcutaneous administration; IA means inactive at 1,10 or 30.0 mg/kg; type: functional, organism-based; design: dose 30 mg/kg; summary of the method: as §1
Mus musculus [5] = assay: Antinociceptive activity was determined by p-phenylquinone-writhing test in mice after subcutaneous administration; I means inactive at 1,10 or 30.0 mg/kg; type: functional, organism-based; design: dose 30 mg/kg; summary of the method: as §1
Mus musculus [6] = assay: Antinociceptive activity was determined by tail flick test in mice after subcutaneous administration; I means inactive at 1,10 or 30.0 mg/kg; type: functional, organism-based; design: dose 30 mg/kg; summary of the method: as §1
Mus musculus [7] = assay: Compound administered subcutaneously was evaluated for opioid antagonist activity versus morphine by tail flick antagonism test in mice.; type: functional; summary of the method: as §2
Mus musculus [8] = assay: Antinociceptive activity was determined by hot plate test in mice after subcutaneous administration at 50 mg/kg; type: functional
Summary of the method: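 Mouse hot-plate assay with subcutaneous dosing. Activity is reported as percent effect at a single 50 mg/kg dose.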

Mus musculus [9] = assay: Compound administered subcutaneously was evaluated for Opioid antagonist activity versus morphine by tail flick antagonism test in mice 95% confidence limits are in brackets; type: functional; summary of the method: as §2
Mus musculus [10] = assay: Compound administered subcutaneously was evaluated for antinociceptive activity determined by p-phenylquinone-writhing test in mice; type: functional; conditions: sc; summary of the method: as §1

Compound | Ki (Mu-type opioid receptor) [nM] | ED50 (Mus musculus [1]) [mg/kg] | AD50 (Mus musculus [2]) [mg/kg] | ED50 (Mus musculus [3]) | ED50 (Mus musculus [4]) | ED50 (Mus musculus [5]) | ED50 (Mus musculus [6]) | AD50 (Mus musculus [7]) [mg/kg] | Effect (Mus musculus [8]) [%] | AD50 (Mus musculus [9]) [mg/kg] | ED50 (Mus musculus [10]) [mg/kg]
CC[C@]12CCC[C@H]1N(C)CC=C2c1cccc(O)c1 | 84 | 35.5 | 2.1 | inactive | inactive | – | – | – | – | – | –
CN1CC=C(c2cccc(O)c2)[C@@]2(C)CCC[C@@H]12 | 81 | – | – | – | – | inactive | inactive | 1.7 | 40 | – | –
C=CCN1CC[C@]23c4c5ccc(O)c4O[C@H]2[C@@H](O)C=C[C@H]3[C@H]1C5.Cl [NALORPHINE HYDROCHLORIDE] | 2 | – | – | – | inactive | – | – | – | – | 2.6 | 0.6
